In ChEMBL document CHEMBL1122064, “Synthesis and biological evaluation of 17-[131I]iodo-9-telluraheptadecanoic acid, a potential imaging agent” (J Med Chem, 1982):

Experiments:
[1] = system: Rattus norvegicus; assay: Distribution of radioactivity in brain of Fischer 344 female rat after 2 hr of intravenous administration; format: ADME, organism-based; settings: in vivo
Outline: (§1)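 Female Fischer 344 rats (10-12 weeks, 170-200 g) with food and water ad libitum. The 131I-labelled fatty acid was taken up in ethanol, added dropwise to stirred 6% BSA at 40 °C (final ethanol 10%), filtered, and injected into a lateral tail vein under ether. Rats were CO2-anaesthetised and killed; organs were excised, rinsed, blotted, weighed and Ge(Li)-counted. Results are mean (range) % injected dose/g.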

[2] = system: Rattus norvegicus; assay: Distribution of radioactivity in heart of Fischer 344 female rat after 4 day of intravenous administration; format: ADME, organism-based; settings: in vivo, 96 h; outline: as §1
[3] = system: Rattus norvegicus; assay: Distribution of radioactivity in blood of Fischer 344 female rat after 7 days of intravenous administration; format: ADME, organism-based; settings: in vivo, 168 h; outline: as §1
[4] = system: Rattus norvegicus; assay: Distribution of radioactivity in lungs of Fischer 344 female rat after 2 hr of intravenous administration; format: ADME, organism-based, Lung; settings: in vivo
Outline: (§2)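 Female Fischer 344 rats, 10-12 weeks old, 170-200 g, fed ad libitum. The 131I-labelled fatty acid was dissolved in absolute ethanol, added dropwise to stirred 6% bovine serum albumin at 40 °C (final ethanol 10%), filtered, and injected into a lateral tail vein under ether anaesthesia. Organs were excised, rinsed, blotted and weighed, then counted by Ge(Li) analyzer as percent injected dose/g.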

[5] = system: Rattus norvegicus; assay: Distribution of radioactivity in Thyroid of Fischer 344 female rat after 7 days of intravenous administration; format: ADME, organism-based; settings: in vivo, 168 h; outline: as §1
[6] = system: Rattus norvegicus; assay: Distribution of radioactivity in Thyroid of Fischer 344 female rat after 4 days of intravenous administration; format: ADME, organism-based; settings: in vivo, 96 h; outline: as §1
[7] = system: Rattus norvegicus; assay: Distribution of radioactivity in lungs of Fischer 344 female rat after 30 min of intravenous administration; format: ADME, organism-based, Lung; settings: in vivo, 0.5 h
Outline: (§3)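 Female Fischer 344 rats, 10-12 weeks, 170-200 g, fed ad libitum. The labelled fatty acid was given in 6% bovine serum albumin via a lateral tail vein under ether anaesthesia. Rats were killed by CO2 anaesthesia and cervical fracture; organs were excised, rinsed, blotted, weighed and counted by Ge(Li) analyzer. Results are mean percent injected dose/g with range.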

[8] = system: Rattus norvegicus; assay: Distribution of radioactivity in kidneys of Fischer 344 female rat after 10 min of intravenous administration; format: ADME, organism-based, Kidney; settings: in vivo; outline: as §1
[9] = system: Rattus norvegicus; assay: Distribution of radioactivity in kidneys of Fischer 344 female rat after 2 hr of intravenous administration; format: ADME, organism-based, Kidney; settings: in vivo; outline: as §1
[10] = system: Rattus norvegicus; assay: Distribution of radioactivity in heart of Fischer 344 female rat after 7 days of intravenous administration; format: ADME, organism-based; settings: in vivo, 168 h; outline: as §1
[11] = system: Rattus norvegicus; assay: Distribution of radioactivity in heart of Fischer 344 female rat after 60 min of intravenous administration; format: ADME, organism-based; settings: in vivo, 1 h
[12] = system: Rattus norvegicus; assay: Distribution of radioactivity in brain of Fischer 344 female rat after 60 min of intravenous administration; format: ADME, organism-based; settings: in vivo, 1 h; outline: as §1
[13] = system: Rattus norvegicus; assay: Distribution of radioactivity in lungs of Fischer 344 female rat after 60 min of intravenous administration; format: ADME, organism-based, Lung; settings: in vivo, 1 h; outline: as §3
[14] = system: Rattus norvegicus; assay: Distribution of radioactivity in brain of Fischer 344 female rat after 4 days of intravenous administration; format: ADME, organism-based; settings: in vivo, 96 h; outline: as §1
[15] = system: Rattus norvegicus; assay: Distribution of radioactivity in heart of Fischer 344 female rat after 30 min of intravenous administration; format: ADME, organism-based; settings: in vivo, 0.5 h
[16] = system: Rattus norvegicus; assay: Distribution of radioactivity in heart of Fischer 344 female rat after 6 hr of intravenous administration; format: ADME, organism-based; settings: in vivo; outline: as §1
[17] = system: Rattus norvegicus; assay: Distribution of radioactivity in kidneys of Fischer 344 female rat after 4 days of intravenous administration; format: ADME, organism-based, Kidney; settings: in vivo, 96 h; outline: as §1
[18] = system: Rattus norvegicus; assay: Distribution of radioactivity in liver of Fischer 344 female rat after 6 hr of intravenous administration; format: ADME, organism-based; settings: in vivo; outline: as §2
[19] = system: Rattus norvegicus; assay: Distribution of radioactivity in heart of Fischer 344 female rat after 2 hr of intravenous administration; format: ADME, organism-based; settings: in vivo; outline: as §1
[20] = system: Rattus norvegicus; assay: Distribution of radioactivity in liver of Fischer 344 female rat after 24 hr of intravenous administration; format: ADME, organism-based; settings: in vivo; outline: as §2
[21] = system: Rattus norvegicus; assay: Distribution of radioactivity in kidneys of Fischer 344 female rat after 7 days of intravenous administration; format: ADME, organism-based, Kidney; settings: in vivo, 168 h; outline: as §1
[22] = system: Rattus norvegicus; assay: Distribution of radioactivity in liver of Fischer 344 female rat after 10 min of intravenous administration; format: ADME, organism-based; settings: in vivo; outline: as §1
[23] = system: Rattus norvegicus; assay: Distribution of radioactivity in brain of Fischer 344 female rat after 2 min of intravenous administration; format: ADME, organism-based; settings: in vivo; outline: as §1
[24] = system: Rattus norvegicus; assay: Distribution of radioactivity in blood of Fischer 344 female rat after 30 min of intravenous administration; format: ADME, organism-based; settings: in vivo, 0.5 h
[25] = system: Rattus norvegicus; assay: Distribution of radioactivity in Thyroid of Fischer 344 female rat after 24 hr of intravenous administration; format: ADME, organism-based; settings: in vivo; outline: as §1
[26] = system: Rattus norvegicus; assay: Distribution of radioactivity in Thyroid of Fischer 344 female rat after 60 min of intravenous administration; format: ADME, organism-based; settings: in vivo, 1 h; outline: as §1
[27] = system: Rattus norvegicus; assay: Distribution of radioactivity in heart of Fischer 344 female rat after 10 min of intravenous administration; format: ADME, organism-based; settings: in vivo; outline: as §1
[28] = system: Rattus norvegicus; assay: Distribution of radioactivity in heart of Fischer 344 female rat after 24 hr of intravenous administration; format: ADME, organism-based; settings: in vivo; outline: as §1
[29] = system: Rattus norvegicus; assay: Distribution of radioactivity in lungs of Fischer 344 female rat after 6 hr of intravenous administration; format: ADME, organism-based, Lung; settings: in vivo; outline: as §2
[30] = system: Rattus norvegicus; assay: Distribution of radioactivity in liver of Fischer 344 female rat after 60 min of intravenous administration; format: ADME, organism-based; settings: in vivo, 1 h; outline: as §3
[31] = system: Rattus norvegicus; assay: Distribution of radioactivity in lungs of Fischer 344 female rat after 10 min of intravenous administration; format: ADME, organism-based, Lung; settings: in vivo; outline: as §2
[32] = system: Rattus norvegicus; assay: Distribution of radioactivity in blood of Fischer 344 female rat after 10 min of intravenous administration; format: ADME, organism-based; settings: in vivo; outline: as §1

O=C(O)CCCCCCCC[Te]CCCCCCCC[131I]
Distribution of radioactivity [1]: 0.04 dose g-1
Distribution of radioactivity [2]: 0.04 dose g-1
Distribution of radioactivity [3]: 0.009 dose g-1
Distribution of radioactivity [4]: 0.68 dose g-1
Distribution of radioactivity [5]: 203 dose g-1
Distribution of radioactivity [6]: 226 dose g-1
Distribution of radioactivity [7]: 0.85 dose g-1
Distribution of radioactivity [8]: 1.14 dose g-1
Distribution of radioactivity [9]: 0.54 dose g-1
Distribution of radioactivity [10]: 0.016 dose g-1
Distribution of radioactivity [11]: 1.86 dose g-1
Distribution of radioactivity [12]: 0.05 dose g-1
Distribution of radioactivity [13]: 0.75 dose g-1
Distribution of radioactivity [14]: < 0.007 dose g-1
Distribution of radioactivity [15]: 1.78 dose g-1
Distribution of radioactivity [16]: 0.57 dose g-1
Distribution of radioactivity [17]: 0.03 dose g-1
Distribution of radioactivity [18]: 0.51 dose g-1
Distribution of radioactivity [19]: 1.33 dose g-1
Distribution of radioactivity [20]: 0.13 dose g-1
Distribution of radioactivity [21]: 0.016 dose g-1
Distribution of radioactivity [22]: 3.23 dose g-1
Distribution of radioactivity [23]: 0.17 dose g-1
Distribution of radioactivity [24]: 0.72 dose g-1
Distribution of radioactivity [25]: 475 dose g-1
Distribution of radioactivity [26]: 74.7 dose g-1
Distribution of radioactivity [27]: 2.01 dose g-1
Distribution of radioactivity [28]: 0.11 dose g-1
Distribution of radioactivity [29]: 0.48 dose g-1
Distribution of radioactivity [30]: 1.16 dose g-1
Distribution of radioactivity [31]: 1.11 dose g-1
Distribution of radioactivity [32]: 0.88 dose g-1
